Compound activity from PubChem BioAssay.
CFTR F508del cor: correctors of CFTR F508del function in bronchial epithelial cells. CFBE cells, YFP halide quenching; stimulated with forskolin plus potentiator P3; % fluorescence drop versus neutral controls. AID 720511. hit rate 0.36% among 350,000. activity (quench increase), % at 7.58 µM;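 active = mean added fluorescence quench of at least 8% versus neutral control, with both replicates also reaching 8%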;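 also: cells transiently co-express mutant CFTR-F508del with the halide-sensitive YFP; corrector assay measuring rescue of mutant channel to the surface after 24 h compound exposure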
S100A4 MyoIIA: S100A4-myosin IIA interaction inhibition; S100A4/TAMRA-MyoIIA peptide fluorescence polarization; AID 652163; hit rate 0.14% among 360,000; inhibition, % at 10.7 µM; P26447;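 active = mean inhibition of at least 70% across replicates, with every replicate also reaching that level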
Target sequence (P26447 whole entry, looked up): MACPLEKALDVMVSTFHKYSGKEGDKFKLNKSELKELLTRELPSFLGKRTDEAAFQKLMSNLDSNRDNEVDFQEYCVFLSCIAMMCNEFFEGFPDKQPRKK
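System – human S100A4 monomer protein, biochemical binding assay · Buffer or medium – Calcium-containing HEPES buffer, pH 7.2 · Timing – 5 min between mix addition and reading · Also added – TAMRA-labelled myosin IIA heavy-chain peptide probe, 5 nM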
E-selectin induc: E-selectin induction on HUVECs; HUVEC E-selectin immunofluorescence imaging; normalized: neutral wells 0, TNF-alpha wells 100; P16581; hit rate 0.37% among 260,000; activation, % at 7.58 µM;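 active = mean E-selectin-positive cell signal at least 10% of the positive control, reached in at least 60% of replicates, without over 20% cell loss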
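assay system = HUVEC, human umbilical vein endothelial cells | input = 3,000 HUVEC seeded per well | medium = EGM-2 growth medium on 0.1% gelatin-coated wells | dosing = one compound dose added by pin transfer | signal = immunofluorescence imaging | read-out basis = % PE-positive cells | control set = TNF-alpha, DMSO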
FGF22 binding: binders of recombinant human FGF22 by thermal shift; SYPRO orange fluorescence; percent of sucrose octasulfate shift, DMSO zero; AID 651658; activity (Tm shift, normalised), % at 9.99 µM; hit rate 1.5% among 340,000;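 active = mean Tm shift, scaled 0 neutral to 100 positive control, at about 1.3% or above, every replicate too, limit read from the data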
Target sequence (Q9HCT0 whole entry, looked up): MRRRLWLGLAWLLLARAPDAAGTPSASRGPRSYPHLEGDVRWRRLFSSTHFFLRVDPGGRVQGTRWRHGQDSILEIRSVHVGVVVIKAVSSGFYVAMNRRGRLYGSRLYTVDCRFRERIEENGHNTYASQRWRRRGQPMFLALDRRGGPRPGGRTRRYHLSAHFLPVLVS
Env fusion inh: HIV envelope-mediated fusion inhibition. HeLa-JRFL Env/CEM21 cell fusion, luciferase. inhibition, % at 12.3 µM. hit rate 1.1% among 360,000. AID 651610;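 active = mean replicate inhibition score of at least 50 and every replicate individually at or above 50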;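 also: 0% = plate neutral controls and 100% = maraviroc near 300 nM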
Active calls of the source: *; [ ] = dose if it differs, or a comment. In the library only some 2.7% were active in any assay of this set; here they are far more common.

`CCOC(=O)C1CCCCN1C(=O)CCc1c(C)nc2cc(-c3ccccc3)nn2c1C` (configuration not stated) gave CFTR F508del cor 2, S100A4 MyoIIA -4, E-selectin induc 4, FGF22 binding 0 and Env fusion inh 61*.
Screening COc1ccc(NC(=O)N2C[C@@H]3N[C@H](C2)[C@@H]3c2ccc(-c3ccc(OC)cc3)cc2)cc1 returned CFTR F508del cor -7, S100A4 MyoIIA 6 and E-selectin induc 0.
`C[C@H](CO)N1C[C@H](C)[C@H](CN(C)C(=O)Nc2ccc(F)cc2)Oc2c(NS(C)(=O)=O)cccc2C1=O` gave CFTR F508del cor -2, S100A4 MyoIIA -4, E-selectin induc 0 and FGF22 binding 0.
Screening CC(C)C(NC(=O)c1ccco1)C(=O)OCC(=O)Nc1ccc(C(N)=O)cc1 (configuration not stated) returned CFTR F508del cor -2, S100A4 MyoIIA -5, FGF22 binding 43* and Env fusion inh 12.
`CO[C@@H]1CN(C)C(=O)c2cc(NC(=O)C3CCOCC3)ccc2OC[C@@H](C)N(Cc2cccnc2)C[C@@H]1C` gave CFTR F508del cor 3, S100A4 MyoIIA -28, E-selectin induc 0, FGF22 binding 0 and Env fusion inh -6[16.7 µM].
O=C1CCC/C(=N/Nc2ccc(Cl)cc2)C1 was read as CFTR F508del cor 2, S100A4 MyoIIA -3, E-selectin induc 8, FGF22 binding 44* and Env fusion inh 14.
For CC1CCc2c(sc(NC(=O)CSc3ncn[nH]3)c2C#N)C1 (configuration not stated) the results were CFTR F508del cor 4, S100A4 MyoIIA 2, FGF22 binding 0 and Env fusion inh 65*.
C[C@H](CO)N1C[C@H](C)[C@@H](CN(C)C(=O)Nc2ccc3c(c2)OCO3)Oc2ccc(NS(=O)(=O)c3cn(C)cn3)cc2CC1=O was read as CFTR F508del cor 0, S100A4 MyoIIA 12, E-selectin induc -2, FGF22 binding 0 and Env fusion inh 1[16.7 µM].
`CCCNC(=O)N1CC(=O)N2[C@H](CO)[C@@H](c3ccc(C#Cc4cccc(F)c4)cc3)[C@@H]2C1` gave CFTR F508del cor -3, S100A4 MyoIIA 6 and E-selectin induc 0.
Screening COc1ccc(OCC(=O)OCC(=O)Nc2cc(S(=O)(=O)N3CCOCC3)ccc2Cl)cc1 returned CFTR F508del cor 2, S100A4 MyoIIA -1, E-selectin induc 0, FGF22 binding 43* and Env fusion inh -45.
For CO[C@H]1CN(C)C(=O)c2ccc(NS(=O)(=O)c3ccc(Oc4ccccc4)cc3)cc2OC[C@H](C)NC[C@H]1C the results were CFTR F508del cor -2, S100A4 MyoIIA 5, E-selectin induc 0, FGF22 binding 0 and Env fusion inh -6[16.7 µM].
CO[C@H]1CN(C)C(=O)c2cc(NC(C)=O)ccc2OC[C@H](C)N(CCc2ccccc2)C[C@H]1C was read as CFTR F508del cor 2, S100A4 MyoIIA 1, E-selectin induc 0 and FGF22 binding 0.
For COc1ccc(C2=CC(=O)C[C@H](c3ccc(OC)cc3)C2)cc1 the results were CFTR F508del cor 2, S100A4 MyoIIA -6, E-selectin induc 0, FGF22 binding 0 and Env fusion inh -48.
`COc1ccc2c3c(n(C)c2c1)[C@H](CO)N(C(=O)Nc1ccc(F)cc1)CC31CCN(C(=O)CN2CCOCC2)CC1` gave CFTR F508del cor -3, S100A4 MyoIIA 3, E-selectin induc 0, FGF22 binding 0 and Env fusion inh -2[16.7 µM].
`N#Cc1ccc(CSc2nnc(COc3ccccc3)n2-c2ccccc2)cc1` gave Env fusion inh 75*.
`C#Cc1ccc(CN2CCN(Cc3ccsc3)C(CCO)C2)cc1` (configuration not stated) gave CFTR F508del cor 3, S100A4 MyoIIA 2 and Env fusion inh 2.
Screening COc1ccc(OC2C(=O)N(c3ccc(C)c(C)c3)C2c2ccc(OC)c(OC)c2)cc1 (configuration not stated) returned CFTR F508del cor 2, S100A4 MyoIIA 3, FGF22 binding 44* and Env fusion inh 38.
Cc1c(O)nc2ccccn2c1=O was read as CFTR F508del cor 0, S100A4 MyoIIA 4, E-selectin induc 71*, FGF22 binding 0 and Env fusion inh 2.
COc1ccc(S(=O)(=O)Nc2ccc3c(c2)C(=O)N([C@@H](C)CO)C[C@H](C)[C@@H](CN(C)C(=O)NC2CCCCC2)OCCCC[C@@H](C)O3)cc1 was read as CFTR F508del cor 3, S100A4 MyoIIA -1, FGF22 binding 0 and Env fusion inh -45[16.7 µM].
For CCN1C(=O)[C@H]2[C@@H](c3ccc(C)cc3)N3C(=O)N(c4cccc(Cl)c4)C(=O)[C@@]3(Cc3ccc(Cl)cc3)[C@H]2C1=O the results were CFTR F508del cor 2, S100A4 MyoIIA 1, E-selectin induc 0, FGF22 binding 0 and Env fusion inh 59*.
